# bovine MsrA act – bovine methionine sulfoxide reductase A activation; purified bovine MsrA, absorbance read-out; activation, % at 10.6 µM; hit rate 0.3% among 360,000; AID 602163; in the data active means activation above about 7.5%;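 further: 0% = vehicle and 100% = reference activator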
# SKN-1 inh – blocks SKN-1 activity in C. elegans; C. elegans VP596 Pgst-4::GFP/RFP ratio, acrylamide-induced, 24 h; inhibition, % at 21.8 µM; hit rate 0.49% among 360,000;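 active means interference check ratio from 0.5 to 1.5 plus GFP to RFP signal ratio inhibition reaching or exceeding a fixed threshold, cut at about 30% in these data, passing the limit was not always enough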
# beta cell repl – inducers of beta-cell replication in MIN6 cells; hit rate 0.29% among 330,000; MIN6 cells proliferation, ATPlite luminescence, 48 h; cells starved in 0.2% serum; 100% = growth in 10% serum; proliferation, % at 10 µM; AID 2380;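 active means compounds whose signal lies at least 3.5 SD above the mean of all wells on their plate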;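 further: 0% = DMSO-treated cells in low-serum medium and 100% = 10% serum control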
# MT1-MMP act inh – inhibitors of human MT1-MMP activation; hit rate 0.061% among 360,000; HT1080 RFP-PRO-GFP cells, GFP/RFP ratio fluorescence, overnight; percent of plate control window, DMSO zero; AID 651647; GFP/RFP ratio change, % at 20 µM; P50281;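 active means GFP/RFP ratio change of at least 30% with cell ATP level not reduced by more than half and red fluorescence within 50% of control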
#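 Read-out: GFP/RFP fluorescence ratio; Test system: RFP-PRO-GFP reporter HT1080 cells; Compound dosing: single-point 20 µM compound, 1% DMSO; Times: overnight compound exposure at 37 °C.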
# MsrA inh – inhibitors of bovine MsrA; purified bovine MsrA, absorbance read-out; inhibition, % at 15.5 µM; hit rate 0.75% among 360,000; AID 651718;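 further: 0% = vehicle wells with enzyme and 100% = reference inhibitor wells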
# DAGLB inh – diacylglycerol lipase beta (human) inhibition. Q8NCG7. HEK293T DAGLB membrane lysate, EnzChek fluorogenic substrate. inhibition, % at 5.17 µM. hit rate 0.059% among 340,000. AID 504411; in the data active means inhibition above about 34%;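 further: 0% = enzyme with vehicle and 100% = wells lacking enzyme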
# Target sequence (Q8NCG7 whole entry, looked up): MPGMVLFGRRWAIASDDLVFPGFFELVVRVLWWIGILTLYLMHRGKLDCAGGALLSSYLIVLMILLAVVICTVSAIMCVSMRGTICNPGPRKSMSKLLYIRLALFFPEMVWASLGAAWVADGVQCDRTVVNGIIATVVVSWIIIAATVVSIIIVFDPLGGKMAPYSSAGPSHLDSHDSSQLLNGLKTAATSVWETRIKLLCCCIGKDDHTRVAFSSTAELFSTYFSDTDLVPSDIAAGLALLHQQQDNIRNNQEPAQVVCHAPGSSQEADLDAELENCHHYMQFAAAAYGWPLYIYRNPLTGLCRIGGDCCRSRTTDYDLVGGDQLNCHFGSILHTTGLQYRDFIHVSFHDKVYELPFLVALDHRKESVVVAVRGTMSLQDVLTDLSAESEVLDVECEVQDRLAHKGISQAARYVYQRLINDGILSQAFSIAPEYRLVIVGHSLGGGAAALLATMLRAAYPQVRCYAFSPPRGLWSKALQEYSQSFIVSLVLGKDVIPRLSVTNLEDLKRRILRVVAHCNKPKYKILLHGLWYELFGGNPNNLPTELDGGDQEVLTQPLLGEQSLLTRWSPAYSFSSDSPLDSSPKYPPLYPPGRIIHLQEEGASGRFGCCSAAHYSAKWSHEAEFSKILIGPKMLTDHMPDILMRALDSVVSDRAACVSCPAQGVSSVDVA
# MsrA inh confirm – bovine MsrA inhibition, confirmed | hit rate 41% among 2,300 | inhibition, % at 15.5 µM | purified bovine MsrA, absorbance read-out | shares compounds with MsrA inh | AID 651822;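 further: coupled to thioredoxin reductase with NADPH and selenocystamine and DMSO as substrate; 0% = vehicle only and 100% = full effect of reference inhibitor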
# Numbers without * were called inactive; x = no result shown. Compounds with a hit are over-represented: about 1.8% of the library has one in this group of screens. Unless noted, no stated cut-off is given here; in the data, active means inhibition above about 4.5%; inactive means the rest.
SMILES,bovine MsrA act,SKN-1 inh,beta cell repl,MT1-MMP act inh,MsrA inh,DAGLB inh,MsrA inh confirm
CC(C)N(C[C@@H]1CSCCS(=O)(=O)N1)C1CCCCC1,x,x,x,x,-0.3,x,x
Cc1ccc(N/N=C/c2c(C)c(C#N)c(=O)n(C)c2O)cc1C,-3.1,8.6,x,3.2,5.9*,3.4,6.6*
CCOc1ccc(C(C(=O)NC2CCCC2)N(CCCO)C(=O)c2ccc(-c3ccccc3)[nH]2)cc1 (stereo not drawn),-3.7,-3.5,-4.8,-14.3,0.3,0.2,x
CCN(CC)c1ccc(C2NCC(c3ccc([N+](=O)[O-])cc3)O2)cc1 (stereo not drawn),-5.1,-9.5,-1.1,16.9,5.3*,-0.7,4.7*
CCC(C)/C(C)=N/Nc1ccc(S(N)(=O)=O)cc1[N+](=O)[O-] (stereo not drawn),-8.0,1.2,-2.0,7.9,7.7*,9.2,3.9
COc1ccc(S(=O)(=O)Nc2cc(Sc3ncn[nH]3)c(O)c3ccccc23)cc1,x,x,x,x,63.6*,x,-0.1
CC(=O)c1cc2c(ccc3ccccc32)oc1=O,-1.1,0.6,2.0,-5.1,-0.6,-3.1,x
CCOc1cc(/C=N/N=C2/NC(=O)C(CC(=O)O)S2)ccc1OS(=O)(=O)c1ccc(C)cc1 (stereo not drawn),-1.7,4.3,-2.5,1.2,5.6*,4.7,3.1
Cn1c(=N)c(S(=O)(=O)c2ccc(F)cc2)cc2c(=O)n3ccccc3nc21,-3.6,-0.6,2.0,0.4,0.6,-2.5,x
O=C(CN1C(=O)S/C(=C/c2ccccn2)C1=O)N1CCOCC1,-6.2,6.7,-0.1,-2.5,5.3*,-2.5,4.8*
Cc1cc([N+](=O)[O-])ccc1Nc1nc2ccccc2n2cnnc12,4.6,0.1,-4.5,6.0,6.4*,-0.9,8.3*
COc1ccc(C)cc1NC(=O)C(Sc1nnc(Nc2cc(C)ccc2OC)s1)c1ccccc1 (stereo not drawn),-2.0,0.1,-1.9,-7.5,5.2*,1.7,1.1
Cc1cc(-n2nc(C)cc2C)n2nc(C)c(-c3ccc(Cl)cc3)c2n1,0.8,-13.6,-1.1,4.0,-1.5,-1.6,x
O=C(O)CCc1ccc(-c2cccs2)n1NC(=O)c1ccco1,-5.1,-5.2,0.7,1.3,-0.5,1.9,x
COc1ccc(/C=N/Nc2nn3cnnc3c3ccccc23)cc1,-1.8,4.1,0.8,4.7,5.1*,-1.1,3.9
Cn1cnc2c(N/N=C/c3cccs3)ncnc21,-4.8,0.8,0.0,-5.6,5.2*,x,6.9*
Cc1ccc(N=Cc2c(C)[nH]n(-c3ccccc3)c2=O)nc1,-2.8,6.4,-0.3,5.7,0.8,1.3,x
COc1cc(/C=N/NC(=O)C(=O)NCc2ccco2)cc(Br)c1O,-6.7,0.4,-4.5,2.3,6.0*,3.6,3.5
Cc1ccc(/C=N/NC(=O)c2nnn(-c3nonc3N)c2C(C)C)o1,-2.6,3.8,-1.3,-4.9,4.8*,0.0,4.8*
COc1cc(/C=N/NC(=O)CSc2n[nH]c(=O)[nH]c2=O)cc(OC)c1O,-2.8,-1.7,-2.4,-2.4,4.8*,1.3,1.6
Cc1ccc(NS(=O)(=O)c2cc(-c3n[nH]c(=O)c4ccccc34)ccc2C)cc1,-1.2,13.8,-1.8,-3.9,5.2*,1.7,5.0*
O=C(CN1C(=O)S/C(=C\c2ccccc2)C1=O)Nc1cc([N+](=O)[O-])ccc1O,-3.6,7.6,-0.9,8.4,4.8*,12.8,4.6*
Cc1nc([N+](=O)[O-])cn1CC(Cl)Cn1cc([N+](=O)[O-])nc1C,x,x,x,x,1.8,x,x
O=c1[nH]ncc(N/N=C\c2cccnc2)c1Cl,-2.9,11.1,0.2,6.9,2.2,-0.8,x
COCc1cc(Sc2ccc(Br)cc2)nc(-c2ccccc2)n1,-0.5,-0.2,-4.6,-0.5,0.6,-16.3,x
SMILES,bovine MsrA act,SKN-1 inh,beta cell repl,MT1-MMP act inh,MsrA inh,DAGLB inh,MsrA inh confirm
Cc1ccccc1-n1nc2c(c1NC(=O)C1CCCC1)CS(=O)(=O)C2,-1.1,24.2,1.0,-8.2,-0.4,-0.9,x
O=Cc1c(-c2ccccc2)nc2ccccn12,-2.1,-9.3,1.6,2.6,13.3*,0.8,10.3*
CCOC(=O)/C(C#N)=C1/C=CN(C)C(C)=N1,-7.2,7.2,-1.8,-10.0,6.6*,1.5,6.0*
O=C1NCCCC1C(=O)N/N=C/c1cc([N+](=O)[O-])ccc1O (stereo not drawn),-4.9,-4.0,0.4,1.3,3.9,1.6,x
CCOC(=O)C1=C(c2ccccc2)OC(N)=C(C#N)C1c1ccco1 (stereo not drawn),-4.3,-6.8,-1.7,0.5,6.3*,-3.8,3.0
Nc1nonc1-c1nc2ccccc2n1CC(=O)N/N=C/c1ccc(-c2ccccc2C(=O)O)o1,-7.6,-1.3,-0.6,-1.4,7.3*,2.5,6.9*
CN(C(=O)C1CCC(=O)N(Cc2cccc(F)c2)C1)C1CCCCC1 (stereo not drawn),1.0,-1.3,-2.1,0.5,-0.6,1.9,x
CC(=O)c1cnc(Nc2cccc(Cl)c2Cl)s1,2.6,15.5,1.3,-4.4,4.8*,0.0,1.6
c1ccc2nc(-c3nc4ccccc4[nH]3)ccc2c1,-3.5,6.8,-7.3,2.4,5.0*,-3.6,4.7*
COC(=O)C1=C(C)N(C)C(=NCc2cc(OC)c(OC)c(OC)c2)NC1c1cccc(F)c1 (stereo not drawn),x,x,x,x,-0.6,x,x
COc1cccc(Nc2nc3cc(OC)ccc3cc2C#N)c1,-2.5,-7.6,-3.3,-1.6,16.7*,-5.5,13.2*
CCCn1c(C)cc(/C=C(\C#N)C(=O)O)c1C,-8.4,-17.9,-0.2,5.5,6.8*,-2.2,3.9
N#C/C(=C(/O)COC(=O)c1cccnc1Cl)c1nc2ccccc2[nH]1,-2.1,16.0,-1.6,-8.9,4.7*,3.9,1.4
COc1ccccc1CNC(=O)[C@H](CCSC)NC(=O)[C@@H]1Cc2ccccc2CN1,-3.8,4.6,4.7,0.8,-0.7,-0.2,x
C/C(CC(C)C)=N\Nc1ccc(S(N)(=O)=O)cc1[N+](=O)[O-],-4.8,0.3,-2.0,11.0,11.4*,14.2,5.6*
COc1ccccc1NC=C1C(=O)OC(C)(C)OC1=O,-12.3,4.3,-2.1,2.7,5.5*,-2.6,4.4
CCc1noc(C)c1C(=O)Nc1cc(S(=O)(=O)N(CC)CC)ccc1N1CCOCC1,-2.5,-0.3,-5.4,-3.1,0.3,-0.6,x
Cc1ccccc1-c1cccc([C@@H]2C[C@H]3[C@H](CON3C)CN2C(=O)C(C)(C)C)c1,0.7,1.9,x,0.7,-0.5,-0.6,x
CCN(CC)c1ccc(C2=NNC(=O)CC2C)cc1[N+](=O)[O-] (stereo not drawn),3.4,24.4,4.0,7.7,2.8,8.5,x
Cc1cccc(OCCCN2CCC(C(O)(c3ccccc3)c3ccccc3)CC2)c1,x,x,x,x,0.8,x,x
COc1ccc(NC(=O)C2=CN3CCS(=O)(=O)N=C3C=C2)c(OC)c1,3.2,-12.3,-3.5,-1.9,1.2,5.4,x

# Screens: PubChem, several laboratories
